Results taken from ChEMBL document CHEMBL1125209, “Boc-CCK-4 derivatives containing side-chain ureas as potent and selective CCK-a receptor agonists” (J Med Chem, 1991).
*1 amine or outer side, *2 acyl side, *3 side chain or, on linkers, in order; H or OH if unused. Where a SMILES comes first, the peptide text is derived from it. Side-chain parts run from the residue outwards. [ ]: non-standard residue; d: D form. The star is where a group is joined. NH(2-CF3-phenyl) = FC(F)(F)c1ccccc1N*; NH(1-naphthyl) = c1ccc2c(N*)cccc2c1; NHPh(4-CF3) = FC(F)(F)c1ccc(N*)cc1; hCit = NC(=O)NCCCC[C@H](N)C(=O)O; NH(2-Me-phenyl) = Cc1ccccc1N*; X3 = O=[N+]([O-])c1ccccc1N*; 3Abz = Nc1cccc(C(=O)O)c1; Orn = NCCC[C@H](N)C(=O)O; βNA = c1ccc2cc(N*)ccc2c1; X4 = CC(=O)c1cccc(N*)c1; X8 = Clc1ccc(N*)c(Cl)c1; 2Abz = Nc1ccccc1C(=O)O; Boc = CC(C)(C)OC(=O)*; NHcHex = C1CCC(N*)CC1; X1 = Clc1cccc(Cl)c1N*; X7 = Clc1cccc(N*)c1Cl; CO = O=C([*:1])[*:2]; X2 = CC(C)c1ccccc1N*; NHPh = c1ccc(N*)cc1; NHtBu = CC(C)(C)N*

Legend:
[1] = target: T1, Cholecystokinin receptor type A (Cavia porcellus, UniProt Q63931); assay: Binding affinity towards cholecystokinin type A receptor in guinea pig pancreas by using [125I]BH-CCK-8 as radioligand; format: tissue-based
T1 sequence (Q63931 whole entry): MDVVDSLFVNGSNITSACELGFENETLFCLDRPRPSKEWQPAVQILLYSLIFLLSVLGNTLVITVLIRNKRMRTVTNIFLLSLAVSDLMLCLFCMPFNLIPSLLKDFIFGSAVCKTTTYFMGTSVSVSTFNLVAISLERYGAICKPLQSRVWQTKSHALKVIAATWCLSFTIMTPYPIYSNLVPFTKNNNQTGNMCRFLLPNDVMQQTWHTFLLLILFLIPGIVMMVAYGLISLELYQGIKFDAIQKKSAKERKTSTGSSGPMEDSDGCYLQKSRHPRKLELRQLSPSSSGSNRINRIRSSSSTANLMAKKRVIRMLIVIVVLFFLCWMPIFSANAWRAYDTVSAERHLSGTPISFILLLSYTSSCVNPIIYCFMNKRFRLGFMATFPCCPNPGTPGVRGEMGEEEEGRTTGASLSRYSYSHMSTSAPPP
Procedure, shortened: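 Radioligand displacement of [125I]Bolton-Hunter CCK-8, guinea pig pancreas (CCK-A) or cortex (CCK-B) membranes. […] Each determination was run in duplicate with <5% sample variability. Means ±SE are given where there were three or more determinations.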

Cavia porcellus [2] = organism: Cavia porcellus; assay: The compound was tested for effective concentration for amylase release in guinea pig pancreatic Acini; format: functional
Procedure, shortened: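 Amylase release from guinea pig pancreatic acini. […] Each determination was run in duplicate with <5% sample variability. Means ±SE are given where there were three or more determinations.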

[3] = Selectivity ratio of IC50 measured in guinea pig cortex to that of IC50 for guinea pig pancreas; conditions: Cavia porcellus
Cavia porcellus [4] = organism: Cavia porcellus; assay: Percentage response in phosphoinositide hydrolysis relative to maximal response elicited by CCK-8 in guinea pig pancreatic acini; format: functional
Procedure, shortened: (§1)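 Guinea pig pancreatic acini, phosphoinositide hydrolysis. […] Efficacy is expressed as % of the maximal response elicited by CCK-8. Each determination was run in duplicate with <5% sample variability. Means ±SE are given for three or more determinations.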

[5] = target: T1, Cholecystokinin receptor type A; assay: Binding affinity for Cholecystokinin type A receptor in guinea pig pancreas by using [125I]BH-CCK-8 as radioligand
Cavia porcellus [6] = organism: Cavia porcellus; assay: Effective concentration for hydrolysis of phosphoinositide in guinea pig pancreatic Acini; format: functional; procedure, shortened: as §1
[7] = target: Gastrin/cholecystokinin type B receptor (Cavia porcellus); assay: Binding affinity towards cholecystokinin type B receptor in guinea pig cortex by using [125I]BH-CCK-8 as radioligand

IC50 [1]	EC50 (Cavia porcellus [2])	Selectivity [3]	IC50 [5]	EC50 (Cavia porcellus [6])	IC50 [7]	Structure (SMILES)	Max response (Cavia porcellus [4])
220 nM						Cc1ccccc1/N=C(/S)NCCCC[C@H](NC(=O)[C@H](Cc1c[nH]c2ccccc12)NC(=O)OC(C)(C)C)C(=O)N[C@@H](CC(=O)O)C(=O)N[C@@H](Cc1ccccc1)C(N)=O	
	20 nM	29	100 nM			CC(C)(C)OC(=O)N[C@@H](Cc1c[nH]c2ccccc12)C(=O)N[C@@H](CCCC/N=C(\S)Nc1ccccc1Cl)C(=O)N[C@@H](CC(=O)O)C(=O)N[C@@H](Cc1ccccc1)C(N)=O	83%
26 nM	2.7 nM	54				COC(=O)c1cccc(NC(=O)NCCCC[C@H](NC(=O)[C@H](Cc2c[nH]c3ccccc23)NC(=O)OC(C)(C)C)C(=O)N[C@@H](CC(=O)O)C(=O)N[C@@H](Cc2ccccc2)C(N)=O)c1 (Boc-WK([CO-3Abz-OMe])DF-NH2)	88%
	0.77 nM		8 nM	6.2 nM		CC(C)(C)OC(=O)N[C@@H](Cc1c[nH]c2ccccc12)C(=O)N[C@@H](CCCCNC(=O)Nc1ccccc1C(F)(F)F)C(=O)N[C@@H](CC(=O)O)C(=O)N[C@@H](Cc1ccccc1)C(N)=O (Boc-WK([CO-NH(2-CF3-phenyl)])DF-NH2)	100%
		5	170 nM			CC(C)(C)OC(=O)N[C@@H](Cc1c[nH]c2ccccc12)C(=O)N[C@@H](CCCCNC(=O)Nc1ccc(C(F)(F)F)cc1)C(=O)N[C@@H](CC(=O)O)C(=O)N[C@@H](Cc1ccccc1)C(N)=O (Boc-WK([CO-NHPh(4-CF3)])DF-NH2)	
		42		53 nM	1100 nM	CC(C)(C)OC(=O)N[C@@H](Cc1c[nH]c2ccccc12)C(=O)N[C@@H](CCCCNC(=O)Nc1ccccc1)C(=O)N[C@@H](CC(=O)O)C(=O)N[C@@H](Cc1ccccc1)C(N)=O (Boc-WK([CO-NHPh])DF-NH2)	96%
	4.2 nM			55 nM		CC(C)(C)OC(=O)N[C@@H](Cc1c[nH]c2ccccc12)C(=O)N[C@@H](CCCCNC(=O)NC1CCCCC1)C(=O)N[C@@H](CC(=O)O)C(=O)N[C@@H](Cc1ccccc1)C(N)=O (Boc-WK([CO-NHcHex])DF-NH2)	97%
	42 nM	33	170 nM	330 nM		CC(C)(C)NC(=O)NCCCC[C@H](NC(=O)[C@H](Cc1c[nH]c2ccccc12)NC(=O)OC(C)(C)C)C(=O)N[C@@H](CC(=O)O)C(=O)N[C@@H](Cc1ccccc1)C(N)=O (Boc-WK([CO-NHtBu])DF-NH2)	73%
	44 nM	44	160 nM	310 nM		CC(C)(C)OC(=O)N[C@@H](Cc1c[nH]c2ccccc12)C(=O)N[C@@H](CCCCNC(=O)Nc1c(Cl)cccc1Cl)C(=O)N[C@@H](CC(=O)O)C(=O)N[C@@H](Cc1ccccc1)C(N)=O (Boc-WK([CO-X1])DF-NH2)	66%
	4.4 nM	250	23 nM			CC(C)c1ccccc1NC(=O)NCCCC[C@H](NC(=O)[C@H](Cc1c[nH]c2ccccc12)NC(=O)OC(C)(C)C)C(=O)N[C@@H](CC(=O)O)C(=O)N[C@@H](Cc1ccccc1)C(N)=O (Boc-WK([CO-X2])DF-NH2)	85%
	1.9 nM		22 nM	21 nM		CC(C)(C)OC(=O)N[C@@H](Cc1c[nH]c2ccccc12)C(=O)N[C@@H](CCCCNC(=O)Nc1ccccc1[N+](=O)[O-])C(=O)N[C@@H](CC(=O)O)C(=O)N[C@@H](Cc1ccccc1)C(N)=O (Boc-WK([CO-X3])DF-NH2)	100%
19 nM	5.2 nM					CC(=O)c1cccc(NC(=O)NCCCC[C@H](NC(=O)[C@H](Cc2c[nH]c3ccccc23)NC(=O)OC(C)(C)C)C(=O)N[C@@H](CC(=O)O)C(=O)N[C@@H](Cc2ccccc2)C(N)=O)c1 (Boc-WK([CO-X4])DF-NH2)	95%
4.5 nM		670				CC(C)(C)OC(=O)N[C@@H](Cc1c[nH]c2ccccc12)C(=O)N[C@@H](CCCCNC(=O)Nc1cccc(Cl)c1Cl)C(=O)N[C@@H](CC(=O)O)C(=O)N[C@@H](Cc1ccccc1)C(N)=O (Boc-WK([CO-X7])DF-NH2)	
8.5 nM						CC(C)(C)OC(=O)N[C@@H](Cc1c[nH]c2ccccc12)C(=O)N[C@@H](CCCCNC(=O)Nc1ccc(Cl)cc1Cl)C(=O)N[C@@H](CC(=O)O)C(=O)N[C@@H](Cc1ccccc1)C(N)=O (Boc-WK([CO-X8])DF-NH2)	
	7 nM	200		140 nM		CC(C)(C)OC(=O)N[C@@H](Cc1c[nH]c2ccccc12)C(=O)N[C@@H](CCCCNC(=O)Nc1ccc2ccccc2c1)C(=O)N[C@@H](CC(=O)O)C(=O)N[C@@H](Cc1ccccc1)C(N)=O (Boc-WK([CO-βNA])DF-NH2)	79%
	420 nM	23	650 nM			Cc1ccccc1NC(=O)NCCC[C@H](NC(=O)[C@H](Cc1c[nH]c2ccccc12)NC(=O)OC(C)(C)C)C(=O)N[C@@H](CC(=O)O)C(=O)N[C@@H](Cc1ccccc1)C(N)=O (Boc-W[Orn]([CO-NH(2-Me-phenyl)])DF-NH2)	36%
		0.083	12000 nM			CC(C)(C)OC(=O)N[C@@H](Cc1c[nH]c2ccccc12)C(=O)N[C@@H](CCCCNC(N)=O)C(=O)N[C@@H](CC(=O)O)C(=O)N[C@@H](Cc1ccccc1)C(N)=O (Boc-W[hCit]DF-NH2)	

Structure (SMILES)	IC50 [1]	EC50 (Cavia porcellus [2])	Selectivity [3]	IC50 [5]	EC50 (Cavia porcellus [6])	IC50 [7]	Max response (Cavia porcellus [4])
COC(=O)c1ccccc1NC(=O)NCCCC[C@H](NC(=O)[C@H](Cc1c[nH]c2ccccc12)NC(=O)OC(C)(C)C)C(=O)N[C@@H](CC(=O)O)C(=O)N[C@@H](Cc1ccccc1)C(N)=O (Boc-WK([CO-2Abz-OMe])DF-NH2)			91	34 nM			
CC(C)(C)OC(=O)N[C@@H](Cc1c[nH]c2ccccc12)C(=O)N[C@@H](CCCCNC(=O)Nc1cccc2ccccc12)C(=O)N[C@@H](CC(=O)O)C(=O)N[C@@H](Cc1ccccc1)C(N)=O (Boc-WK([CO-NH(1-naphthyl)])DF-NH2)		1.6 nM	690	16 nM	14 nM		103%
